ChEMBL document CHEMBL4184319, “Fluorescent-Labeled Selective Adenosine A2B Receptor Antagonist Enables Competition Binding Assay by Flow Cytometry” (J Med Chem, 2018)
Active and inactive are the calls of the source. The calls are words filed in the database; no cut-off is given here.

Experiments:
Homo sapiens = organism: Homo sapiens; experiment: Selectivity ratio of Ki for recombinant human adenosine A2A receptor expressed in HEK cell membranes to Ki for recombinant human adenosine A2B receptor expressed in CHO cell membranes; type: cell-based
[1] = Selectivity ratio of Ki for recombinant human adenosine A3 receptor expressed in CHO cell membranes to Ki for recombinant mouse adenosine A2B receptor expressed in CHO cell membranes; type: cell-based
[2] = Selectivity ratio of Ki for adenosine A2A receptor in rat brain striatal membranes to Ki for recombinant mouse adenosine A2B receptor expressed in CHO cell membranes; type: cell-based
Adenosine receptor A1 = target: T1, Adenosine receptor A1 (Rattus norvegicus, UniProt P25099); experiment: Displacement of [3H]CCPA from adenosine A1 receptor in rat brain cortical membranes after 90 mins by liquid scintillation counting method; type: cell membranes
T1 sequence (P25099 whole entry): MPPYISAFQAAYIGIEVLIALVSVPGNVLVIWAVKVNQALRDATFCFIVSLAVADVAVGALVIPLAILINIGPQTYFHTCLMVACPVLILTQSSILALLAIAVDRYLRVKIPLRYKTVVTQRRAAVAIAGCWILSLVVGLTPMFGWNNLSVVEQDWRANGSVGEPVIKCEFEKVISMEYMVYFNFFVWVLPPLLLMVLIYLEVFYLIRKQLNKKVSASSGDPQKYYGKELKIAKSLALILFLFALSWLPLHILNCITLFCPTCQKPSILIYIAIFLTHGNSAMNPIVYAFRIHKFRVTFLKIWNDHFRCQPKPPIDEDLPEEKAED
Method in brief: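 [³H]CCPA (1 nM) used with rat brain cortical or human A1-CHO membranes, 90 min at rt. Membranes pre-incubated 10-15 min with ADA 0.12 IU/mL. Nonspecific binding defined with 10 µM CADO. Compounds dissolved in DMSO, 2.5 % final. Filtration on GF/B filters with ice-cold Tris-HCl washes, then scintillation counting. Curves used 6-7 concentrations spanning 3 log units. At least three experiments, in duplicate (human) or triplicate (rat).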

[3] = target: T2, Adenosine receptor A2b (Homo sapiens) (UniProt P29275); experiment: Binding affinity to recombinant human adenosine A2B receptor expressed in CHO cell membranes at 100 nM after 15 mins in presence of DPCPX by confocal microscopic method; type: cell-based
T2 sequence (whole entry): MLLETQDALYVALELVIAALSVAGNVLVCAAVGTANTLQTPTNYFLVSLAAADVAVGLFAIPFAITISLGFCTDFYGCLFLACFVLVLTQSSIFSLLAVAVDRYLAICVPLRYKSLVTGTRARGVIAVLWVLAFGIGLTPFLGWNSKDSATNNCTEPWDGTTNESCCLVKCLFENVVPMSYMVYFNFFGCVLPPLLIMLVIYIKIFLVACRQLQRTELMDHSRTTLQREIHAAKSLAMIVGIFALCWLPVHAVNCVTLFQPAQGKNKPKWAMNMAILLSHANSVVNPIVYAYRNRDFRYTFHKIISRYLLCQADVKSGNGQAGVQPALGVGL
Method in brief: (§1)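 Live CHO cells stably expressing human A2BAR (or wild-type CHO as control) grown on chambered coverslips to about 80 % confluency. Incubated with fluorescent ligand (100 nM) for 15 min at 37°C, alone or after 30 min pre-incubation with PSB-603 (100 nM) or DPCPX (1 µM). Confocal laser scanning imaging with identical settings across conditions. Three similar experiments.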

Adenosine receptor A2a [4] = target: Adenosine receptor A2a (Rattus norvegicus, UniProt P30543); experiment: Displacement of [3H]MSX-2 from adenosine A2A receptor in rat brain striatal membranes after 30 mins by liquid scintillation counting method; type: cell membranes, Striatum, Membrane
Chain of Adenosine receptor A2a (Rattus norvegicus, UniProt P30543) (P30543 whole entry): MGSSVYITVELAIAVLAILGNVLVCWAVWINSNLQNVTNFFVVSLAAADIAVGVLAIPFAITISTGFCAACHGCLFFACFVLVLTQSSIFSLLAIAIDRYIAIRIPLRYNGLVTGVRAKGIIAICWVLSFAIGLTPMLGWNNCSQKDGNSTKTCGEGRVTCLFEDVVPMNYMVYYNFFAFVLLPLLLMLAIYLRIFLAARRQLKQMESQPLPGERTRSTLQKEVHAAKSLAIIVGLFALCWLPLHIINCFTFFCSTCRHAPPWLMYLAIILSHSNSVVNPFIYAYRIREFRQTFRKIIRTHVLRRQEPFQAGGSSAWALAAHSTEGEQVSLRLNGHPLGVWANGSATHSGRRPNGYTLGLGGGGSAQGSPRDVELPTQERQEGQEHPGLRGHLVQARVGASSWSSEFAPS
Method in brief: (§2)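 [³H]MSX-2 (1 nM) used with rat striatal or human A2A-HEK membranes, 30 min at rt. Membranes pre-incubated 10-15 min with ADA 0.12 IU/mL. DMSO 2.5 % final. GF/B filtration, then scintillation counting. Curves used 6-7 concentrations over 3 log units. At least three experiments, in duplicate (human) or triplicate (rat).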

Adenosine receptor A2b [5] = target: T3, Adenosine receptor A2b (Mus musculus, UniProt Q60614); experiment: Displacement of [3H]PSB-603 from recombinant mouse adenosine A2B receptor expressed in CHO cell membranes after 75 mins by liquid scintillation counting method
T3 sequence (Q60614 whole entry): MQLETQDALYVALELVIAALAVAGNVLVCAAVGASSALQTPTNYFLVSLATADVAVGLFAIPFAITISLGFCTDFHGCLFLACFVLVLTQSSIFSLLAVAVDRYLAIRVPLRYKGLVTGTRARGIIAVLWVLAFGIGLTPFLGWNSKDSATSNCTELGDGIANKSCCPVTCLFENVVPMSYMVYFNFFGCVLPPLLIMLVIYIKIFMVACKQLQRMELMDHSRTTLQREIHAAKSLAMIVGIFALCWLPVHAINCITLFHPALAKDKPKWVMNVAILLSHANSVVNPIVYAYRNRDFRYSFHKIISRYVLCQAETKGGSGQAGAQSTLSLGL
Method in brief: (§3)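 [³H]PSB-603 (0.3 nM) used with CHO membranes expressing human, mouse or rat A2BAR, 75 min at rt. Membranes pre-incubated 10-15 min with ADA 0.12 IU/mL. Nonspecific binding defined with 10 µM DPCPX. DMSO 2.5 % final. Filtration on GF/B with ice-cold 50 mM Tris-HCl pH 7.4 containing 0.1 % BSA, then scintillation counting. Curves used 6-7 concentrations over 3 log units. At least three experiments.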

[6] = target: T2, Adenosine receptor A2b (Homo sapiens); experiment: Binding affinity to recombinant human adenosine A2B receptor expressed in CHO cell membranes at 100 nM after 15 mins by confocal microscopic method; type: cell-based; method in brief: as §1
Adenosine receptor A2b [7] = target: T4, Adenosine receptor A2b (Homo sapiens, UniProt P29275); experiment: Displacement of [3H]PSB-603 from recombinant human adenosine A2B receptor expressed in CHO cell membranes after 75 mins by liquid scintillation counting method; method in brief: as §3
T4 sequence (P29275 whole entry): T2 sequence (whole entry)

[8] = Binding affinity to wild type CHO cell membranes at 100 nM after 15 mins by confocal microscopic method; type: cell-based, Cricetulus griseus; conditions: chinese hamster, 0.25 h, 0.1 µM; method in brief: as §1
Adenosine receptor A2a [9] = target: Adenosine receptor A2a (Homo sapiens, UniProt P29274); experiment: Displacement of [3H]MSX-2 from recombinant human adenosine A2A receptor expressed in HEK cell membranes after 30 mins by liquid scintillation counting method
Chain of Adenosine receptor A2a (Homo sapiens, UniProt P29274) (P29274 whole entry): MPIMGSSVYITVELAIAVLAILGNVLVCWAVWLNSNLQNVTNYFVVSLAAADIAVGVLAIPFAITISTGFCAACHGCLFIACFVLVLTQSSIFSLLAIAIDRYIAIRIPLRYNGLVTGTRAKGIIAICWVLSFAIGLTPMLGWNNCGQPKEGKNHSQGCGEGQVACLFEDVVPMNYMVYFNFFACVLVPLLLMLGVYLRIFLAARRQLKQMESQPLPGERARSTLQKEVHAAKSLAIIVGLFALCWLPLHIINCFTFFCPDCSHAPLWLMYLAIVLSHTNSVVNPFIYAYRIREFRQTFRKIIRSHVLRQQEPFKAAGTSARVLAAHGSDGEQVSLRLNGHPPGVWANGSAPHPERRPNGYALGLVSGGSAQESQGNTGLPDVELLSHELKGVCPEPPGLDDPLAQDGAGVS
Method in brief: as §2, with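 “IU/mL. Nonspecific binding defined with 10 µM CGS15943.” for “IU/mL.”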

[10] = Selectivity ratio of Ki for recombinant human adenosine A2A receptor expressed in HEK cell membranes to Ki for recombinant rat adenosine A2B receptor expressed in CHO cell membranes; type: cell-based
Rattus norvegicus = organism: Rattus norvegicus; experiment: Selectivity ratio of Ki for adenosine A2A receptor in rat brain striatal membranes to Ki for recombinant rat adenosine A2B receptor expressed in CHO cell membranes; type: cell-based

`CCCn1c(=O)[nH]c2nc(-c3ccc(OCC(=O)NCCC4=C5C(C)=CC(C)=[N+]5[B-](F)(F)n5c(C)cc(C)c54)cc3)[nH]c2c1=O` showed a Ratio Ki (Homo sapiens) greater than 150, a Ratio Ki [1] greater than 1000 and a Ratio Ki [2] greater than 150. The Ki (Adenosine receptor A1) was 422 nM, the Activity [3] was “inactive” and the Ki (Adenosine receptor A2a [4]) was greater than 10000 nM. For the same molecule, the Ki (Adenosine receptor A2b [5]) was 1.32 nM, the Activity [6] was “Active” and the Ki (Adenosine receptor A2b [7]) was 1.83 nM. For the same molecule, the Activity [8] was “Not Active”, the Ki (Adenosine receptor A2a [9]) was greater than 10000 nM and the Ratio Ki [10] was greater than 1000. It also gave a Ratio Ki (Rattus norvegicus) greater than 150.
